ChEMBL document CHEMBL2146445, “Discovery of BIIB042, a Potent, Selective, and Orally Bioavailable γ-Secretase Modulator” (ACS Med Chem Lett, 2011)
Activity calls are given as the source filed them. No cut-off for these calls is given here.

Assays:
[1] = Modulation of gamma-secretase in CHO cells overexpressing APP V717 mutant assessed as reduction in amyloid beta42 level after 17 hrs by ELISA; assay type: cell-based; settings: Cricetulus griseus
Outline: (§1)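 CHO cells overexpressing APP V717F; Aβ42, Aβ40 and Aβ38 quantified together in each well by multiplex Aβ ELISA. EC50 is the mean of at least two determinations.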

CHO [2] = assay: Modulation of gamma-secretase in CHO cells overexpressing APP V717 mutant assessed as increase in amyloid beta38 level after 17 hrs by ELISA; assay type: cell-based; settings: Cricetulus griseus; outline: as §1
CHO [3] = assay: Modulation of gamma-secretase in CHO cells overexpressing APP V717 mutant assessed as effect on amyloid beta40 level after 17 hrs by ELISA; assay type: cell-based; settings: Cricetulus griseus; outline: as §1
Mus musculus [4] = assay: Antialzheimer activity in CF1 mouse assessed as reduction in amyloid beta42 level in brain at 30 mg/kg, po after 4 hrs by ELISA; assay type: functional; design: scale not given: the % may be the effect or the level left
Outline: (§2)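 Wild-type CF-1 mice received a single oral dose as a solution in ethanol:propylene glycol:10% solutol (1:1:8). Animals were sacrificed 4 h after dosing. Brain and plasma were collected for drug concentration and Aβ levels. Aβ change was expressed relative to vehicle-treated controls.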

[5] = Drug uptake in CF1 mouse brain at 30 mg/kg, po after 4 hrs; assay type: ADME, organism-based; design: dose 30 mg/kg, route oral; settings: read-out: Drug uptake; outline: as §2
[6] = Plasma concentration in CF1 mouse at 30 mg/kg, po after 4 hrs; assay type: ADME, organism-based; design: dose 30 mg/kg, route oral
Outline: (§3)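 Wild-type (CF-1) mice given compound orally as a solution in ethanol:propylene glycol:10% solutol (1:1:8). Animals sacrificed 4 h post-dose; brain and plasma collected for drug exposure and Aβ levels.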

[7] = Drug uptake in CF1 mouse brain at 50 mg/kg, po after 4 hrs; assay type: ADME, organism-based; design: dose 50 mg/kg, route oral; settings: read-out: Drug uptake; outline: as §2
[8] = Modulation of gamma-secretase
Mus musculus [9] = assay: Antialzheimer activity in CF1 mouse assessed as reduction in amyloid beta42 level in brain at 50 mg/kg, po after 4 hrs by ELISA; assay type: functional; design: scale not given: the % may be the effect or the level left; outline: as §2
[10] = Plasma concentration in CF1 mouse at 50 mg/kg, po after 4 hrs; assay type: ADME, organism-based; design: dose 50 mg/kg, route oral; outline: as §3

SMILES	EC50 [1] [nM]	Activity (CHO [2])	Activity (CHO [3])	Activity (Mus musculus [4])	concentration at 4 h [5] [µM]	concentration at 4 h [6] [µM]	concentration at 4 h [7] [µM]	EC50 [8] [µM]	Activity (Mus musculus [9])	concentration at 4 h [10] [µM]
CC(C(=O)O)c1ccc(C(c2ccc(F)cc2)N2CCC(F)CC2)c(-c2ccc(C(F)(F)F)cc2)c1 (configuration not stated)	2000	Active	inactive	–	–	–	–	–	–	–
CC(C(=O)O)c1ccc(C(c2ccc(F)cc2)N2CCN(C)CC2)c(-c2ccc(C(F)(F)F)cc2)c1 (configuration not stated)	> 10000	Active	inactive	–	–	–	–	–	–	–
CC1CCN(C(c2ccc(Cl)cc2)c2ccc(C(C)C(=O)O)cc2-c2ccc(C(F)(F)F)cc2)CC1 (configuration not stated)	420	Active	inactive	25%	19.4	27.1	–	–	–	–
CC1CCN(C(c2ccc(F)cn2)c2ccc(C(C)C(=O)O)cc2-c2ccc(C(F)(F)F)cc2)CC1 (configuration not stated)	3700	Active	inactive	–	–	–	–	–	–	–
CC(C)CCN(Cc1ccc(CC(=O)O)cc1-c1ccc(C(F)(F)F)cc1)c1ccc(C(F)(F)F)cc1	1000	–	–	–	–	–	0.6	–	–	–
C[C@@H](C(=O)O)c1ccc(-c2ccccc2)c(F)c1 [TARENFLURBIL]	–	–	–	–	–	–	–	300	–	–
CC(C(=O)O)c1ccc(C(c2ccc(F)cc2)N2CCCC(C)(C)C2)c(-c2ccc(C(F)(F)F)cc2)c1 (configuration not stated)	170	Active	inactive	25%	2.5	5.3	–	–	–	–
CC1CCN(C(c2ccc(F)cc2)c2ccc(C(CC3CC3)C(=O)O)cc2-c2ccc(C(F)(F)F)cc2)CC1 (configuration not stated)	110	Active	inactive	40%	11.8	29.6	–	–	–	–
CC(C(=O)O)c1ccc(C(c2ccc(F)cc2)N2CCC3(CC2)CC3)c(-c2ccc(C(F)(F)F)cc2)c1 (configuration not stated)	400	Active	inactive	–	–	–	–	–	–	–
O=C(O)Cc1ccc(C(c2ccc(F)cc2)N2CCC(C(F)(F)F)CC2)c(-c2ccc(F)cc2)c1 (configuration not stated)	2300	Active	inactive	–	–	–	–	–	–	–
CC(C(=O)O)c1ccc(C(c2ccc(F)cc2)N2CCCC2)c(-c2ccc(C(F)(F)F)cc2)c1 (configuration not stated)	2300	Active	inactive	–	–	–	–	–	–	–
CC1CCN(C(c2ccc(F)cc2)c2ccc(C(C)C(=O)O)cc2-c2cnc(C(C)(C)C)nc2)CC1 (configuration not stated)	4500	Active	inactive	–	–	–	–	–	–	–
CCC(C(=O)O)c1ccc(C(c2ccc(F)cc2)N2CCC(C)CC2)c(-c2ccc(C(F)(F)F)cc2)c1 (configuration not stated)	330	Active	inactive	40%	13	20.4	–	–	–	–
CC1CCN(C(c2ccc(F)cc2)c2ccc(C(C(=O)O)C(C)C)cc2-c2ccc(C(F)(F)F)cc2)CC1 (configuration not stated)	120	Active	inactive	–	–	–	–	–	–	–
CCCC(C(=O)O)c1ccc(C(c2ccc(F)cc2)N2CCC(C)CC2)c(-c2ccc(C(F)(F)F)cc2)c1 (configuration not stated)	250	Active	inactive	–	–	–	–	–	–	–
O=C(O)Cc1ccc(C(c2ccc(F)cc2)N2CCC(C(F)(F)F)CC2)c(-c2ccc(C(F)(F)F)cc2)c1 (configuration not stated)	1100	Active	inactive	–	–	–	7.4	–	20%	26
CC(C(=O)O)c1ccc(C(c2ccc(F)cc2)N2CCC(C(F)(F)F)CC2)c(-c2ccc(C(F)(F)F)cc2)c1 (configuration not stated)	180	Active	inactive	40%	14.4	21.7	–	–	–	–
CC(C(=O)O)c1ccc(C(c2ccc(F)cc2)N2CCC(C)(C)CC2)c(-c2ccc(C(F)(F)F)cc2)c1 (configuration not stated)	300	Active	inactive	30%	25.3	27.2	–	–	–	–
CC1CCN(C(c2ccc(C(F)(F)F)nc2)c2ccc(C(C)C(=O)O)cc2-c2ccc(C(F)(F)F)cc2)CC1 (configuration not stated)	580	Active	inactive	23%	10.9	25.2	–	–	–	–
CC1CCN(C(c2ccc(C(F)(F)F)cc2)c2ccc(C(C)C(=O)O)cc2-c2ccc(C(F)(F)F)cc2)CC1 (configuration not stated)	180	Active	inactive	inactive	14	20.5	–	–	–	–
CC1CCN(C(c2ccc(F)cc2)c2ccc(C(C)C(=O)O)cc2-c2ccc(C(F)(F)F)cc2)CC1 (racemic)	390	Active	inactive	45%	18.4	27.2	–	–	–	–
CC1CCN(C(c2ccc(F)c(F)c2)c2ccc(C(C)C(=O)O)cc2-c2ccc(C(F)(F)F)cc2)CC1 (configuration not stated)	250	Active	inactive	40%	12	20.8	–	–	–	–
CC1CCN(C(c2ccc(F)cc2)c2ccc(CC(=O)O)cc2-c2ccc(C(F)(F)F)cc2)CC1 (configuration not stated)	2900	Active	inactive	–	–	–	–	–	–	–
CC(C)CC(C(=O)O)c1ccc(C(c2ccc(F)cc2)N2CCCCC2)c(-c2ccc(C(F)(F)F)cc2)c1 (configuration not stated)	120	Active	inactive	–	–	–	5.7	–	30%	32.2
CC(C(=O)O)c1ccc(C(c2ccc(F)cc2)N2CC3CCCC3C2)c(-c2ccc(C(F)(F)F)cc2)c1 (configuration not stated)	620	Active	inactive	30%	12.1	16.3	–	–	–	–
CC(C)(C)c1ccc(-c2cc(CC(=O)O)ccc2C(c2ccc(F)cc2)N2CCC(C(F)(F)F)CC2)cc1 (configuration not stated)	560	Active	inactive	–	–	–	1	–	inactive	6.3
CC(C(=O)O)c1ccc(C(c2ccc(F)cc2)N2CCCCC2)c(-c2ccc(C(F)(F)F)cc2)c1 (configuration not stated)	1400	Active	inactive	–	–	–	–	–	–	–
CC(C)(C)CC(C(=O)O)c1ccc(C(c2ccc(F)cc2)N2CCCCC2)c(-c2ccc(C(F)(F)F)cc2)c1 (configuration not stated)	40	Active	inactive	–	–	–	–	–	–	–
CC(C(=O)O)c1ccc(C(c2ccc(F)cc2)N2CC3CCC(C3)C2)c(-c2ccc(C(F)(F)F)cc2)c1 (configuration not stated)	390	Active	inactive	25%	3.1	10.7	–	–	–	–
CC1CCN(C(c2ccc(F)cc2)c2ccc(C3(C(=O)O)CC3)cc2-c2ccc(C(F)(F)F)cc2)CC1 (configuration not stated)	2200	Active	inactive	–	–	–	–	–	–	–
